Compounds with a hit are over-represented: about 3.8% of the library has one in this group of screens.
T cell modulator = modulators of CD8 T cell-vesicle binding, primary screen, mouse 2C CD8+ T cells, flow cytometry | 2C CD8+ T cell-vesicle binding; hits give low values | response (vesicle binding), % at 7 µM | 0.068% of 330,000 active | AID 2052, 2009;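 active = response, share of CD8 T cells binding vesicles, and their 90th percentile fluorescence all below set limits, cut at about 80% in these data, passing the limit was not always enough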;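 note: values below 100% mean blocked vesicle binding to the CD8+ T cells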
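Test system: purified 2C TCR transgenic mouse naive CD8+ T cells. Probe or stimulus: QL9-peptide-loaded Drosophila micro-vesicles bearing Ld, ICAM-1 and B7-1. Incubation: binding step 1.5 h, 37 °C, antibody labelling 20 min, ice. Measured by: flow cytometry of vesicle-bound cells.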
MPTP inh = mitochondrial permeability transition pore inhibitors, primary screen, biochemical, isolated mouse mitochondria, absorbance. inhibition, % at 10 µM. 1.4% of 360,000 active. Ca2+ swelling absorbance, 30 min;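 active = inhibition of 50% or more, scaled per plate between neutral and stimulator controls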;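 note: 0% = DMSO wells given calcium and 100% = 1 mM EGTA wells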
Granule exo inh = LAMP-1 surface exposure blockers, TALL-104 cells – cell-based, flow cytometry, MLPCN library, primary screen; AID 651702, 2012; inhibition, % at 10 µM; 0.66% of 360,000 active; TALL-104 LAMP-1 surface exposure; cells stimulated with thapsigargin and PMA;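 active = inhibition above about 55%, limit read from the data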
V-ATPase pHluor = regulators of yeast V-ATPase proton pumping, primary screen, pHLuorin cytosolic pH fluorescence; S. cerevisiae; response, % at 10 µM; 0.37% of 350,000 active; AID 504577, 2011; in the data active = response mostly above about 7.3%, no sharp cut-off; inactive = mostly below about 5.4%; note: actives read high
rCAG binder = binders of r(CAG) RNA repeats, primary screen, biochemical, fluorescence. r(CAG) RNA repeat, TO-PRO-1 dye displacement fluorescence. inhibition, % at 3 µM. 1.3% of 370,000 active. AID 651821, 2012;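 active = inhibition above the plate cutoff, the mean of all test compounds on that plate plus 3 SD, cut at about 35% in these data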;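 note: 0% = DMSO alone and 100% = 100 µM mitoxantrone as full dye displacement; higher means more dye released from RNA so lower well fluorescence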
Beta2AR agonist = beta2AR agonists driving receptor internalization, primary screen, cell-based, FAP fluorogen, flow cytometry | response, % (test concentration not listed) | AID 504454, 2011 | Beta-2 adrenergic receptor (Homo sapiens), P07550 | 0.43% of 340,000 active | Am2.2-beta2AR cells;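 active = response above a set limit, near 3 SD of response in nonfluorescent compounds, cut at about 42% in these data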
Target sequence (P07550 whole entry, looked up): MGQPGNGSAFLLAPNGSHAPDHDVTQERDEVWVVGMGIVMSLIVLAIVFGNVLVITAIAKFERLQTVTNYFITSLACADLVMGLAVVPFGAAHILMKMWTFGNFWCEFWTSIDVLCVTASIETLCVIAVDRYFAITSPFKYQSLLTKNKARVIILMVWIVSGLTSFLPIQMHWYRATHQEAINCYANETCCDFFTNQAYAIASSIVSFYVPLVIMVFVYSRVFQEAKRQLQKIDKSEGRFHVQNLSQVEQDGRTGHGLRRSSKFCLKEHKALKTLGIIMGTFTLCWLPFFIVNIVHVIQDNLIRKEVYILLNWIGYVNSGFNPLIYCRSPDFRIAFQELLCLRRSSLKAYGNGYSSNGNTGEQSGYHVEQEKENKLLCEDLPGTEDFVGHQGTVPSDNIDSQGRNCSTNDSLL
MPTP counter = fluorescence retest of MPTP screen hits in isolated mitochondria, single concentration; 78% of 5,000 active; membrane potential, Rhodamine 123 fluorescence; inhibition, % at 10 µM; AID 624504, 2012; shares compounds with MPTP inh; in the data active = inhibition above about 22%;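 note: 0% = DMSO vehicle and 100% = positive control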
MPTP abs DR = mitochondrial permeability transition pore inhibitors, dose response, biochemical, absorbance, uHTS hits | shares compounds with MPTP inh | isolated mitochondria swelling | IC50, µM | 58% of 780 active | AID 651561, 2012; in the data active = IC50 below about 20 µM
MPTP cs DR = fluorescent counter-screen in isolated mitochondria, dose response, counter-screen for MPTP inhibitor project, biochemical, fluorescence, uHTS hits. shares compounds with MPTP inh. isolated mitochondria counterscreen, fluorescence read-out. IC50, µM. 49% of 780 active. AID 651564, 2012; in the data active = IC50 below about 80 µM
Active calls of the source: *; i = inactive; . = not tested or not shown; + = active, no number.

SMILES	T cell modulator	MPTP inh	Granule exo inh	V-ATPase pHluor	rCAG binder	Beta2AR agonist	MPTP counter	others
COc1ccccc1-c1cc(C(F)(F)F)nc(S(=O)(=O)CCCC(=O)Nc2cc(C)on2)n1	446.2	-3.1	5.2	1.1	-1.3	32.0	.
CC1(C)CCC(=O)N2CC[C@H]3C[C@H](OC(=O)Nc4ccc(Br)cc4)C[C@@H]1[C@H]32	620.4	68.8*	36.0	-2.9	-0.7	-1.8	86.7*
Cc1cc(Nc2ccc([N+](=O)[O-])cc2)nc2ccccc12	169.0	75.7*	0.0	-2.3	18.3	6.0	58.5*
COC(=O)N1Cc2ccnnc2CC1c1ccccc1-c1ccc(OC)cc1 (configuration not stated)	.	.	.	.	3.0	.	.
COc1ccccc1NC(=O)Cn1c(C)cc(=O)c2cccc(OC)c21	395.7	70.5*	0.6	-3.9	-2.2	-18.1	55.2*
NC(=Nc1cccc(F)c1)NC(=O)OCc1ccccc1	.	.	.	.	-1.4	.	.
O=C(N=C1N(Cc2ccccc2)C[C@]2(C=C3CCCCC3n3c(=O)n(-c4ccccc4)c(=O)n32)N1C(=O)OCc1ccccc1)c1ccccc1 (some centres not stated)	.	.	.	.	11.9	.	.
Cc1ccc(-c2nc(Nc3ccc(O)cc3)c3ccccc3n2)cc1	153.9	2.3	-12.1	2.1	29.5	5.7	.
CCOC(=O)N1C(=O)C[C@](Sc2ccc(OC)cc2)(C(=O)N2CCCC2)[C@H]1c1ccc(OC)cc1	.	.	.	.	2.3	.	.
O=C(/C=C(\Nc1cccc(F)c1)c1ccccc1)c1ccccc1	.	.	.	.	3.5	.	.
O=C(Cc1ccc([N+](=O)[O-])cc1)Nc1ccc(Cl)cc1	145.5	68.5*	-2.6	-0.1	7.5	0.2	75.6*
COC(=O)[C@]12C[C@H](CC(=O)NCc3ccc(C)o3)C(=O)N(CCc3ccc(OC)c(OC)c3)C1=C[C@H](C1CCCC1)O[C@@H]2C	.	.	.	.	2.8	.	.
CC1(C(=O)Nc2ccc3c(c2)OCO3)CCN1C(=O)Cc1ccc(-c2ccccc2)cc1 (configuration not stated)	.	74.1*	-4.6	.	1.7	.	96.0*
N#Cc1c(NC(=S)NC(=O)c2ccccc2)sc2c1CCCC2	153.7	86.4*	-6.4	-1.0	4.8	4.8	14.7	MPTP abs DR=i;MPTP cs DR=6.72*
COC(=O)[C@]12C[C@H](CC(=O)NCc3ccc(C)o3)C(=O)N(Cc3ccccc3)C1=C[C@H](C(C)C)O[C@@H]2C1CC1	.	.	.	.	1.4	.	.
COC(=O)c1cccc(NC(=O)Nc2ccc(Cl)cc2)c1	300.0	76.9*	-12.8	-3.7	6.2	-0.5	92.3*
CC[C@H](C)[C@@H](CN[C@H](C)CNC)NCCC(c1ccccc1)c1ccccc1	i	101.0*	-1.0	-1.1	1.0	28.3	-16.9	MPTP abs DR=3.81*;MPTP cs DR=>80
COc1cccc(C(=O)N[C@H](C(=O)N2CCC[C@H]2C(=O)NCc2ccccc2)C(C)C)c1	.	.	.	.	-0.4	.	.
CC(=NNC(=O)CSc1nnc(-c2ccc(C(C)(C)C)cc2)n1-c1ccccc1)c1cccc2ccccc12	.	.	.	.	11.9	.	.
CN(Cc1cccnc1)C(=O)c1cc(COc2ccc3c(c2)CCCC3)on1	206.2	67.2*	13.9	2.5	-3.9	-5.2	85.2*
Cc1[nH]c2ccccc2c1C(=O)CN1CCN(C/C=C/c2ccccc2)CC1	202.8	64.6*	0.8	-0.1	6.2	6.5	-8.7	MPTP abs DR=17.4*;MPTP cs DR=51.6*
O=C(CN1C(=O)NC2(CCCC2)C1=O)Nc1nc(-c2ccc(F)c(F)c2)cs1	145.8	0.6	-1.3	4.6	1.4	14.3	.
CCN(CC)CCCn1c(SCC(=O)Nc2cccc(F)c2)nnc1-c1ccoc1C	366.5	0.2	47.7	-4.9	-1.4	7.2	.
CC(C)(C)CC(C)(C)N=C1Nc2ccccc2NC12C[C@H]1CCC(=O)N3CC[C@@H](C2)[C@@H]13 (some centres not stated)	.	0.1	2.5	-2.3	-4.0	4.4	.
Cc1ccc(CC(=O)Nc2ccncc2)cc1	152.8	84.2*	-9.0	-1.8	-0.1	0.8	36.0*
O=[N+]([O-])c1cccc(-c2nc(-c3cccs3)c(-c3cccs3)[nH]2)c1	826.2	103.8*	-0.8	-6.1	10.6	-3.9	53.1*
CCCN(CCC)CC(O)Cn1cc(/C=C/C(=O)c2cccs2)c2ccccc21 (configuration not stated)	307.0	74.4*	45.1	-1.0	-16.2	2.8	-16.0
